# Where “and” joins values, the source holds several entries; their conditions need not be identical. Equal values may be shown once. Calls of active or inactive are those of the source.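 How the source made its calls: active means compounds lowering cell viability with a fitted IC50 within ten times their top tested dose; inconclusive means flat viability loss of 30 to 70 percent, or poor fit; inactive means the rest.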
# Tested on: U2OS HRE-luc cells, viability toxicity counter-screen, CellTiter-Glo
# Assay: viability of U2OS HRE-luciferase line – cell-based, dry powder, set 7, cytotoxicity control for HIF pathway activator project, dose response (AID 493249)
# Settings: not given
# In short: (§1)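 Material: U2OS HRE-luciferase reporter cells; quantity: 6,000 cells/well; evaluation: compound toxicity as loss of cell viability; medium: phenol red-free DMEM, 10% FBS, no hygromycin; detection: CellTiter-Glo luminescence; schedule: 24 h cell attachment, then 24 h compound exposure, 37 °C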
row,Structure (SMILES),IC50
1,c1ccc(-c2nnc(-c3ccccn3)nc2Nc2nc3ccccc3s2)cc1,> 38 µM (inactive)
2,O=C(NCCN1CCCCC1)c1cc(-c2ccccc2)on1,> 38 µM (inactive)
3,c1ccc(-c2nnc(-c3ccccn3)nc2N2CCC(N3CCOCC3)CC2)cc1,> 38 µM (inactive)
4,c1ccc(-c2csc(Nc3nc(-c4ccccn4)nnc3-c3ccccc3)n2)cc1,> 38 µM (inactive)
5,Oc1ccc(CN2CCC3CCCCC3C2)c2cccnc12 (centres undefined),> 38 µM (inactive)
6,CC1CN(Cc2ccc(O)c3ncccc23)CC(C)O1 (centres undefined),> 38 µM (inactive)
7,Cn1c(-c2ccccc2)cnc1Nc1nc(-c2ccccn2)nnc1-c1ccccc1,34.8 µM
8,O=C(c1cc(-c2ccccc2)on1)N1CCN(c2ccncc2)CC1,> 38 µM (inactive)
9,c1ccc(-c2nnc(-c3ccccn3)nc2NCc2ccccn2)cc1,> 38 µM (inactive)
10,c1ccc(-c2nnc(-c3ccccn3)nc2N2CCN(c3ccncc3)CC2)cc1,> 38 µM (inactive)
11,c1ccc(-c2nnc(Nc3nc(-c4ccccn4)nnc3-c3ccccc3)s2)cc1,> 38 µM (inactive)

# Tested on: not listed separately
# Assay: as above
# Settings: U2OS HRE-luc cells, viability toxicity counter-screen, CellTiter-Glo; at 38 µM (top of the series)
# In short: as §1
row,Structure (SMILES),"activity change, negative = toxicity"
1,O=C(c1cc(-c2ccccc2)on1)N1CCC(CO)CC1,1.17% (inactive)
2,CN(C)CCNC(=O)c1cc(-c2ccccc2)on1,14.4% (inactive)
3,O=C(Nc1cn2ccccc2n1)c1cc(-c2ccccc2)on1,-3.68% (inactive)
4,Cc1cccc(Nc2nc(-c3ccccn3)nnc2-c2ccccc2)n1,-12.6% (inactive)
5,Oc1ccc(CN2CCc3ccccc3C2)c2cccnc12,-16.2% (inactive)
6,OCC1CCN(Cc2ccc(O)c3ncccc23)CC1,-25% (inactive)
7,c1ccc(-c2nnc(-c3ccccn3)nc2NCCc2ccccn2)cc1,4.22% (inactive)
8,COc1cccc(CNc2nc(-c3ccccn3)nnc2-c2ccccc2)c1,-14.9% (inactive)
9,OCC1CCN(c2nc(-c3ccccn3)nnc2-c2ccccc2)CC1,-13.9% (inactive)
10,O=C(NC1Cc2ccccc2C1)c1cc(-c2ccccc2)on1,-13.3% (inactive)
11,c1ccc(-c2cnc(Nc3nc(-c4ccccn4)nnc3-c3ccccc3)s2)cc1,1.53% (inactive)
12,O=C(c1cc(-c2ccccc2)on1)N1CCC(N2CCCC2)CC1,-8.3% (inactive)
13,Cn1c(NC(=O)c2cc(-c3ccccc3)on2)nc2ccccc21,-0.865% (inactive)
14,Cc1cccc(CNC(=O)c2cc(-c3ccccc3)on2)c1,-1.11% (inactive)
15,c1ccc(-c2nnc(-c3ccccn3)nc2NCc2cccnc2)cc1,40.2% (inactive)
16,CN1CCN(C(=O)c2cc(-c3ccccc3)on2)CC1,3.42% (inactive)
17,O=C(NCCCn1ccnc1)c1cc(-c2ccccc2)on1,-7.78% (inactive)
18,O=C(NCCCCO)c1cc(-c2ccccc2)on1,-16.3% (inactive)
19,Cc1ccc(NC(=O)c2cc(-c3ccccc3)on2)cn1,-11.1% (inactive)
20,O=C(Nc1nc(-c2ccccc2)cs1)c1cc(-c2ccccc2)on1,13.9% (inactive)
21,CCCCNC(=O)c1cc(-c2ccccc2)on1,-11.5% (inactive)
22,CC(C)(C)CCNC(=O)c1cc(-c2ccccc2)on1,-7.02% (inactive)
23,c1ccc(-c2nnc(-c3ccccn3)nc2N2CCC(c3ccccc3)C2)cc1 (centres undefined),-24.1% (inactive)

row,Structure (SMILES),"activity change, negative = toxicity"
1,CN(C)c1nc(-c2ccccn2)nnc1-c1ccccc1,2.11% (inactive)
2,O=C(NCCCO)c1cc(-c2ccccc2)on1,-3.27% (inactive)
3,O=C(NC1CCc2ccccc2C1)c1cc(-c2ccccc2)on1 (centres undefined),-10.6% (inactive)
4,O=C(Nc1nc2ccccc2s1)c1cc(-c2ccccc2)on1,-1.46% (inactive)
5,OCCCNc1nc(-c2ccccn2)nnc1-c1ccccc1,4.98% (inactive)
6,O=C(Nc1ncc2ccccc2n1)c1cc(-c2ccccc2)on1,-4.1% (inactive)
7,Oc1ccc(CNC2Cc3ccccc3C2)c2cccnc12,0.726% (inactive)
8,O=C(Nc1cnc2ccccc2c1)c1cc(-c2ccccc2)on1,0.164% (inactive)
9,O=C(NCc1ccccc1)c1cc(-c2ccccc2)on1,-7.7% (inactive)
10,C=CCNc1nc(-c2ccccn2)nnc1-c1ccccc1,3.09% (inactive)
11,Cc1ccc(CNC(=O)c2cc(-c3ccccc3)on2)cc1,1.57% (inactive)
12,C[C@@H](Nc1nc(-c2ccccn2)nnc1-c1ccccc1)c1ccccc1,-13.6% (inactive)
13,N#CC1(c2ccccc2)CCN(Cc2ccc(O)c3ncccc23)CC1,7.2% (inactive)
14,CC(C)(C)OC(=O)N1CCN(Cc2ccc(O)c3ncccc23)CC1,6.17% (inactive)
15,O=C(NCCN1CCOCC1)c1cc(-c2ccccc2)on1,-16.1% (inactive)
16,Cc1cccc(NC(=O)c2cc(-c3ccccc3)on2)n1,-0.352% (inactive)
17,Cc1ccccc1CNc1nc(-c2ccccn2)nnc1-c1ccccc1,-17.6% (inactive)
18,O=C(Nc1ncc(-c2ccccc2)o1)c1cc(-c2ccccc2)on1,1.41% (inactive)
19,c1ccc(-c2nnc(-c3ccccn3)nc2NCCN2CCOCC2)cc1,-9.28% (inactive)
20,O=C(c1cc(-c2ccccc2)on1)N1CCc2cccnc21,-7.75% (inactive)
21,O=C(NCC1CCCCC1)c1cc(-c2ccccc2)on1,0.869% (inactive)
22,CN1CCN(c2nc(-c3ccccn3)nnc2-c2ccccc2)CC1,-13.4% (inactive)
23,Cn1c(-c2ccccc2)cnc1NC(=O)c1cc(-c2ccccc2)on1,-8.92% (inactive)

row,Structure (SMILES),"activity change, negative = toxicity"
1,O=C(Nc1nnc(-c2ccccc2)s1)c1cc(-c2ccccc2)on1,-7.07% (inactive)
2,Clc1cccc(CNc2nc(-c3ccccn3)nnc2-c2ccccc2)c1,2.17% (inactive)
3,Cc1ccccc1CNC(=O)c1cc(-c2ccccc2)on1,-4.19% (inactive)
4,Oc1ccc(CNC2CCc3ccccc32)c2cccnc12 (centres undefined),-17.9% (inactive)
5,Oc1ccc(CN2CCC(Cc3ccccc3)CC2)c2cccnc12,-14.5% (inactive)
6,CC(C)(C)CCNc1nc(-c2ccccn2)nnc1-c1ccccc1,-13% (inactive) and -32.8% (inactive)
7,c1ccc(-c2nnc(-c3ccccn3)nc2NCC2CCOCC2)cc1,20.8% (inactive)
8,c1ccc(-c2nnc(-c3ccccn3)nc2NCC2CCCCC2)cc1,-26% (inactive)
9,Cc1ccc(CNc2nc(-c3ccccn3)nnc2-c2ccccc2)cc1,-15.4% (inactive)
10,Cc1cccc(CNc2nc(-c3ccccn3)nnc2-c2ccccc2)c1,-16.7% (inactive)
11,c1ccc(-c2nnc(-c3ccccn3)nc2N2CCC(C3CCCCC3)C2)cc1 (centres undefined),14.5% (inactive)
12,COc1ccc(CNc2nc(-c3ccccn3)nnc2-c2ccccc2)cc1,-2.05% (inactive)
13,O=C(c1cc(-c2ccccc2)on1)N1CCC(N2CCOCC2)CC1,-9.91% (inactive)
14,COc1ccccc1N1CCN(Cc2ccc(O)c3ncccc23)CC1,-18.6% (inactive)
15,c1ccc(-c2nnc(-c3ccccn3)nc2NCC2CC2)cc1,8.28% (inactive)
16,c1ccc(CCNc2nc(-c3ccccn3)nnc2-c2ccccc2)cc1,-5.99% (inactive)
17,O=C(Nc1ccc2ccccc2n1)c1cc(-c2ccccc2)on1,9.02% (inactive)
18,CC(Nc1nc(-c2ccccn2)nnc1-c1ccccc1)c1ccccc1 (centres undefined),0.427% (inactive)
19,O=C(NCC1CC1)c1cc(-c2ccccc2)on1,-6.03% (inactive)
20,c1ccc(-c2nnc(-c3ccccn3)nc2NCCCN2CCOCC2)cc1,11% (inactive)
21,c1ccc(-c2cccc(CNc3nc(-c4ccccn4)nnc3-c3ccccc3)c2)cc1,-2.36% (inactive)
22,O=C(NCCCN1CCOCC1)c1cc(-c2ccccc2)on1,0.736% (inactive)

# From PubChem BioAssay AID493249 (Broad Institute, 2011)
